pEC50, pIC50: −log10 of the molar value. Calls of active or inactive are those of the source. No cut-off for these calls is given here.
Legend:
[1] = molecular target: T1, Telomerase reverse transcriptase (Homo sapiens, UniProt O14746); test: Inhibition of human recombinant telomerase activity in rabbit reticulocytes at 50 uM after 90 mins by telomerase assemblage gel electrophoresis; type: cell-based
Outline: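 Assembly format: hTERT translated in rabbit reticulocyte lysate was incubated 1.5 h with in vitro transcribed hTER in the presence of inhibitor. Activity was then read by direct primer extension, with products resolved by gel electrophoresis and imaged by phosphorimaging. Products were normalized to a 100 nt 32P-labeled oligonucleotide loading control, and percent activity was calculated against a DMSO carrier control.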

[2] = molecular target: T1, Telomerase reverse transcriptase; details: 50 uM
[3] = molecular target: T1, Telomerase reverse transcriptase; details: 50 uM; remark: listed apart in the source
[4] = molecular target: T1, Telomerase reverse transcriptase; details: 50 uM; remark: listed apart in the source
[5] = molecular target: T1, Telomerase reverse transcriptase; test: Inhibition of human recombinant telomerase activity in rabbit reticulocytes after 90 mins by telomerase assemblage gel electrophoresis; type: cell-based
Outline: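 hTERT translated in rabbit reticulocyte lysate, then incubated 1.5 h with in vitro transcribed hTER in the presence of inhibitor (DMSO carrier). Activity was read by direct primer extension, with products resolved on gel and phosphorimaged. Signal was normalized to a 100 nt 32P-labeled DNA loading control, and percent activity was taken versus the DMSO-only control.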

[6] = molecular target: T1, Telomerase reverse transcriptase; test: Inhibition of pre-assembled human recombinant telomerase activity in rabbit reticulocytes after 90 mins by gel electrophoresis method based direct primer extension assay; type: cell-based
Outline: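 Telomerase was first reconstituted in rabbit reticulocyte lysate from hTERT and hTER, then assayed post-assembly by direct primer extension with inhibitor present. Products were gel-resolved, phosphorimaged and normalized to a 32P-labeled 100 nt oligonucleotide loading control. Percent activity was taken relative to the DMSO carrier control.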

[7] = Induction of ROS generation assessed as hydrogen peroxide production in PBS buffer at 20 uM in absence of DTT; type: physicochemical
Outline: (§1)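 Compound at 20 µM incubated in PBS for set times under three conditions: no DTT, with 5 mM DTT, or with 5 mM DTT plus 30 U catalase. Hydrogen peroxide was measured with a commercial hydrogen peroxide kit. Two independent experiments; mean and standard deviation reported.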

[8] = Induction of ROS generation assessed as hydrogen peroxide production in PBS buffer at 20 uM in presence of 5 nM of DTT; type: physicochemical; details: in the assay text read “5 mM of DTT” for “5 nM of DTT”, TDE = time-dependent effect; outline: as §1
MCF7 = test: Cytotoxicity against telomerase positive human MCF7 cells after 96 hrs by SRB assay; type: functional, cell-based; details: MCF7, 96 h
SAOS-2 = test: Cytotoxicity against telomerase negative human Saos2 cells after 96 hrs by SRB assay; type: functional, cell-based; details: SAOS-2, 96 h
PC-3 = test: Cytotoxicity against telomerase positive human PC3 cells after 96 hrs by SRB assay; type: functional, cell-based; details: PC-3, 96 h
[9] = molecular target: T1, Telomerase reverse transcriptase; details: MCF7, 3 uM
[10] = Cytotoxicity against telomerase negative human GM847 cells after 96 hrs by SRB assay; type: functional, cell-based; details: GM847, 96 h
[11] = Induction of ROS generation assessed as hydrogen peroxide production in PBS buffer at 20 uM in presence of 5 nM of DTT in presence of 30U catalase; type: physicochemical; details: in the assay text read “5 mM of DTT” for “5 nM of DTT”; outline: as §1

T1 sequence (O14746 whole entry): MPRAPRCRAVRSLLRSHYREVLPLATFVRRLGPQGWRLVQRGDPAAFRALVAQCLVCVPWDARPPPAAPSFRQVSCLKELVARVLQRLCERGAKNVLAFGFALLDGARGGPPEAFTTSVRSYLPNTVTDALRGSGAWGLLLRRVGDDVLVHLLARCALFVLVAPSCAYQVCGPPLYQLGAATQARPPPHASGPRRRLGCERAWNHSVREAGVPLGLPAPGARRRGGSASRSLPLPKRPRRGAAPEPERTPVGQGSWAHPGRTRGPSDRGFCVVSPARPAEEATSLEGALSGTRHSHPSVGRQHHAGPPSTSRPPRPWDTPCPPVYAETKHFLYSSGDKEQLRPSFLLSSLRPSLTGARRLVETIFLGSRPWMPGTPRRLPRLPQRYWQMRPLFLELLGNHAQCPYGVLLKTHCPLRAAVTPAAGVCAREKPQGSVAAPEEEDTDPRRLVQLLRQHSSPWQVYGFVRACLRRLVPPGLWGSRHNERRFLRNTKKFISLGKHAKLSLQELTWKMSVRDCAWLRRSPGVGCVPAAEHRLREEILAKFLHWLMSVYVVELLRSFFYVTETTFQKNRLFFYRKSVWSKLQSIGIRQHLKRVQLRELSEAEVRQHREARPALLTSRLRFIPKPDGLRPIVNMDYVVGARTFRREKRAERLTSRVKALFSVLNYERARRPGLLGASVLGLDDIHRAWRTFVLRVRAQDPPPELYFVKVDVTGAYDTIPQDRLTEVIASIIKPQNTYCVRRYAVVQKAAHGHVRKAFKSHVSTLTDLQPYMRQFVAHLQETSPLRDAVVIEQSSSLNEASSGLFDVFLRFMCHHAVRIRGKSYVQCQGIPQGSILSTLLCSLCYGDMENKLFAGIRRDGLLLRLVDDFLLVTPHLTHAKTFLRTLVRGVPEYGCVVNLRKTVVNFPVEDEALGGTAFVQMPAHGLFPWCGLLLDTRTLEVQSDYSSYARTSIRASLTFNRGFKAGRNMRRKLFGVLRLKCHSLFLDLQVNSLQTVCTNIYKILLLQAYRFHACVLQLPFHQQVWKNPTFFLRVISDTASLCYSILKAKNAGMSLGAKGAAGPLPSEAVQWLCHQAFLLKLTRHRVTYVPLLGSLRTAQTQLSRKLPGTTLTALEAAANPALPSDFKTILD

Structure (SMILES): Cc1cccc2c1ccc1c3occ(C)c3c(=O)oc21
- inhibition [1]: 25%

Structure (SMILES): Cc1coc2c1C(=O)C(=O)c1c-2ccc2c(C)cccc12
- inhibition [1]: 65%

Structure (SMILES): O=C1C(=O)c2ccccc2-c2ccccc21 [9,10-PHENANTHRENEQUINONE]
- inhibition [2]: inactive
- inhibition [3]: 35%
- inhibition [4]: > 95%
- pIC50 [5]: 5.30
- pIC50 [6]: 6.30

Structure (SMILES): Cc1coc2c1C(=O)C(=O)c1c-2ccc2c1CCCC2(C)C [TANSHINONE IIA]
- Activity [7]: Not Active
- Activity [8]: tde
- pEC50 (MCF7): 6.05
- pEC50 (SAOS-2): < 4.70
- pEC50 (PC-3): 5.92
- inhibition [1]: 75%
- inhibition [9]: 50%
- pEC50 [10]: < 4.70
- Activity [11]: Not Active
- pIC50 [5]: 5.30
- pIC50 [6]: 6.30

Structure (SMILES): C[C@H]1COC2=C1C(=O)C(=O)c1c2ccc2c1CCCC2(C)C
- inhibition [1]: 75%

Source: ChEMBL document CHEMBL2157942, “ortho-Quinone tanshinones directly inhibit telomerase through an oxidative mechanism mediated by hydrogen peroxide” (Bioorg Med Chem Lett, 2011)
